Experimental findings from ChEMBL document CHEMBL4665899, “Exploring the Chemical Space of Benzothiazole-Based DNA Gyrase B Inhibitors” (ACS Med Chem Lett, 2020) are described below.

The target of one assay is Topoisomerase IV (Staphylococcus aureus) (UniProt P0C1U9+P0C1S7). Description: Inhibition of Staphylococcus aureus DNA topoisomerase 4 assessed as enzyme residual activity at 10 uM using supercoiled pNO1 plasmid DNA as substrate incubated for 30 mins by fluorescence assay relative to control. In kind it is protein-complex assay.
For the compound `O=C(O)CC(=O)Nc1ccc2nc(NC(=O)c3cc(Br)c(Br)[nH]3)[nH]c2c1`, the Activity is 100%.
On to `COC(=O)CC(=O)Nc1ccc2nc(NC(=O)c3cc(Br)c(Br)[nH]3)[nH]c2c1`, for which the Activity came to 100%.
On to `Cc1[nH]c(C(=O)Nc2nc3ccc(NC(=O)CCNC(=O)OC(C)(C)C)cc3s2)c(Cl)c1Cl`, for which the Activity was 100%.
Take `CCOC(=O)C(=O)Nc1ccc2nc(NC(=O)c3cc(Br)c(Br)[nH]3)[nH]c2c1`: the Activity was 100%.
Still for that read-out and setting: the value for `Cc1[nH]c(C(=O)Nc2nc3ccc(N)cc3s2)c(Cl)c1Cl` was 100%.

The next assay relates to Escherichia coli. Description: Antibacterial activity against efflux pump defective Escherichia coli JW5503 harbouring tolC mutant assessed as minimum inhibitory concentration required for >=90% inhibition of bacterial growth measured after 24 hrs by broth microdilution method. In kind it is functional. (In general: Broth dilution looks for growth in wells or tubes with falling amounts of substance.)
In the case of `O=C(O)CC(=O)Nc1ccc2nc(NC(=O)c3cc(Br)c(Br)[nH]3)[nH]c2c1`, the MIC is over 50 µM.
The same measure, in the same setting: the value for `COC(=O)CC(=O)Nc1ccc2nc(NC(=O)c3cc(Br)c(Br)[nH]3)[nH]c2c1` was over 50 µM; that for `Cc1[nH]c(C(=O)Nc2nc3ccc(NC(=O)CCNC(=O)OC(C)(C)C)cc3s2)c(Cl)c1Cl` was over 50 µM.
Same read-out and setting: next, `CCOC(=O)C(=O)Nc1ccc2nc(NC(=O)c3cc(Br)c(Br)[nH]3)[nH]c2c1`: over 50 µM.

A further assay has as its system Escherichia coli. Description: Antibacterial activity against Escherichia coli ATCC 25922 assessed as minimum inhibitory concentration required for >=90% inhibition of bacterial growth measured after 24 hrs by broth microdilution method. It counts as functional. The procedure, abridged:
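Cation-adjusted Mueller Hinton broth culture grown 16-20 h at 37°C with 100 rpm shaking. CLSI broth microdilution at a final inoculum of 5×10^5 CFU/mL, 8 concentrations from […], incubated 24 h at 37°C. A620 read and growth inhibition expressed as % of untreated controls. Ciprofloxacin positive control on every plate; n = 3.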
As to `O=C(O)CC(=O)Nc1ccc2nc(NC(=O)c3cc(Br)c(Br)[nH]3)[nH]c2c1`, the MIC is over 50 µM.
The same measure, in the same setting: next, `COC(=O)CC(=O)Nc1ccc2nc(NC(=O)c3cc(Br)c(Br)[nH]3)[nH]c2c1`: over 50 µM; `Cc1[nH]c(C(=O)Nc2nc3ccc(NC(=O)CCNC(=O)OC(C)(C)C)cc3s2)c(Cl)c1Cl`: over 50 µM.
For the compound `CCOC(=O)C(=O)Nc1ccc2nc(NC(=O)c3cc(Br)c(Br)[nH]3)[nH]c2c1`, the MIC is over 50 µM.

In the next assay the test system is Staphylococcus aureus. Description: Antibacterial activity against Staphylococcus aureus ATCC 29213 assessed as minimum inhibitory concentration required for >=90% inhibition of bacterial growth measured after 24 hrs by broth microdilution method. In kind it is functional. The procedure, abridged: (§1)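 Strains were grown from cation-adjusted Mueller-Hinton agar slants into cation-adjusted MH broth at 37°C for 16-20 h at 100 rpm. Broth microdilution followed CLSI guidelines, with a final inoculum of 5×10^5 CFU/mL mixed 1:1 with compound in MH broth and incubated for 24 h at 37°C. Growth was read as A620 and expressed as percentage inhibition relative to untreated controls. Each plate included a ciprofloxacin positive control.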
Consider `O=C(O)CC(=O)Nc1ccc2nc(NC(=O)c3cc(Br)c(Br)[nH]3)[nH]c2c1`, for which the minimal inhibitory concentration (MIC) is over 50 µM.
Same read-out and setting: next, `COC(=O)CC(=O)Nc1ccc2nc(NC(=O)c3cc(Br)c(Br)[nH]3)[nH]c2c1`: over 50 µM.
On the same count and under the same terms, next, `Cc1[nH]c(C(=O)Nc2nc3ccc(NC(=O)CCNC(=O)OC(C)(C)C)cc3s2)c(Cl)c1Cl`: over 50 µM; `CCOC(=O)C(=O)Nc1ccc2nc(NC(=O)c3cc(Br)c(Br)[nH]3)[nH]c2c1`: over 50 µM.

Another assay concerns the target DNA gyrase (Escherichia coli, UniProt P0AES4+P0AES6). Briefly: Inhibition of Escherichia coli DNA gyrase using relaxed pNO1 plasmid DNA as substrate incubated for 30 mins by fluorescence assay. It counts as protein-complex assay.
For `O=C(O)CC(=O)Nc1ccc2nc(NC(=O)c3cc(Br)c(Br)[nH]3)[nH]c2c1`, half-maximal inhibition (IC50) required 1500 nM.
Still for that read-out and setting: next, `COC(=O)CC(=O)Nc1ccc2nc(NC(=O)c3cc(Br)c(Br)[nH]3)[nH]c2c1`: 7000 nM; `Cc1[nH]c(C(=O)Nc2nc3ccc(NC(=O)CCNC(=O)OC(C)(C)C)cc3s2)c(Cl)c1Cl`: 110 nM; `CCOC(=O)C(=O)Nc1ccc2nc(NC(=O)c3cc(Br)c(Br)[nH]3)[nH]c2c1`: 4000 nM.
`Cc1[nH]c(C(=O)Nc2nc3ccc(N)cc3s2)c(Cl)c1Cl` registered an IC50 of 16000 nM.

Another assay concerns Escherichia coli. Briefly: Antibacterial activity against outer membrane impaired Escherichia coli JD17464 harboring lpxC mutant assessed as minimum inhibitory concentration required for >=90% inhibition of bacterial growth measured after 24 hrs by broth microdilution method. It counts as functional.
Consider `O=C(O)CC(=O)Nc1ccc2nc(NC(=O)c3cc(Br)c(Br)[nH]3)[nH]c2c1`, for which the MIC is over 50 µM.
Still for that read-out and setting: the value for `COC(=O)CC(=O)Nc1ccc2nc(NC(=O)c3cc(Br)c(Br)[nH]3)[nH]c2c1` was over 50 µM; that for `Cc1[nH]c(C(=O)Nc2nc3ccc(NC(=O)CCNC(=O)OC(C)(C)C)cc3s2)c(Cl)c1Cl` was over 50 µM; that for `CCOC(=O)C(=O)Nc1ccc2nc(NC(=O)c3cc(Br)c(Br)[nH]3)[nH]c2c1` was over 50 µM.

A further assay has as its system Enterococcus faecalis. Description: Antibacterial activity against Enterococcus faecalis ATCC 29212 assessed as minimum inhibitory concentration required for >=90% inhibition of bacterial growth after 24 hrs by broth microdilution method. In kind it is functional. A digest of the protocol:
as §1
With `O=C(O)CC(=O)Nc1ccc2nc(NC(=O)c3cc(Br)c(Br)[nH]3)[nH]c2c1`, the MIC is over 50 µM.
For the compound `COC(=O)CC(=O)Nc1ccc2nc(NC(=O)c3cc(Br)c(Br)[nH]3)[nH]c2c1`, the MIC is over 50 µM.
As to `Cc1[nH]c(C(=O)Nc2nc3ccc(NC(=O)CCNC(=O)OC(C)(C)C)cc3s2)c(Cl)c1Cl`, the MIC is over 50 µM.
Turning to `CCOC(=O)C(=O)Nc1ccc2nc(NC(=O)c3cc(Br)c(Br)[nH]3)[nH]c2c1`, the MIC is over 50 µM.

The next assay has as its system Pseudomonas aeruginosa. Description: Antibacterial activity against Pseudomonas aeruginosa ATCC 27853 assessed as minimum inhibitory concentration required for >=90% inhibition of bacterial growth measured after 24 hrs by broth microdilution method. In kind it is functional. A digest of the protocol:
as §1
Turning to `O=C(O)CC(=O)Nc1ccc2nc(NC(=O)c3cc(Br)c(Br)[nH]3)[nH]c2c1`, the MIC was over 50 µM.
On to `COC(=O)CC(=O)Nc1ccc2nc(NC(=O)c3cc(Br)c(Br)[nH]3)[nH]c2c1`, for which the MIC is over 50 µM.
Consider `Cc1[nH]c(C(=O)Nc2nc3ccc(NC(=O)CCNC(=O)OC(C)(C)C)cc3s2)c(Cl)c1Cl`, for which the MIC was over 50 µM.
Regarding `CCOC(=O)C(=O)Nc1ccc2nc(NC(=O)c3cc(Br)c(Br)[nH]3)[nH]c2c1`, the MIC was over 50 µM.

A further assay has as its system Escherichia coli. Briefly: Inhibition of Escherichia coli DNA topoisomerase 4 assessed as enzyme residual activity at 10 uM using supercoiled pNO1 plasmid DNA as substrate incubated for 30 mins by fluorescence assay relative to control.
`O=C(O)CC(=O)Nc1ccc2nc(NC(=O)c3cc(Br)c(Br)[nH]3)[nH]c2c1`: the Activity is 100%.
Take `COC(=O)CC(=O)Nc1ccc2nc(NC(=O)c3cc(Br)c(Br)[nH]3)[nH]c2c1`: the Activity came to 100%.
Still for that read-out and setting: next, `Cc1[nH]c(C(=O)Nc2nc3ccc(NC(=O)CCNC(=O)OC(C)(C)C)cc3s2)c(Cl)c1Cl`: 100%.
On the same count and under the same terms, the value for `CCOC(=O)C(=O)Nc1ccc2nc(NC(=O)c3cc(Br)c(Br)[nH]3)[nH]c2c1` was 100%.
The same measure, in the same setting: the value for `Cc1[nH]c(C(=O)Nc2nc3ccc(N)cc3s2)c(Cl)c1Cl` was 100%.

For the next assay, the target named is DNA gyrase (Staphylococcus aureus, UniProt P0A0K8+P20831). Briefly: Inhibition of Staphylococcus aureus DNA gyrase using relaxed pNO1 plasmid DNA as substrate incubated for 30 mins by fluorescence assay. In kind it is protein-complex assay.
Chain of DNA gyrase (Staphylococcus aureus, UniProt P0A0K8+P20831) (P0A0K8 whole entry): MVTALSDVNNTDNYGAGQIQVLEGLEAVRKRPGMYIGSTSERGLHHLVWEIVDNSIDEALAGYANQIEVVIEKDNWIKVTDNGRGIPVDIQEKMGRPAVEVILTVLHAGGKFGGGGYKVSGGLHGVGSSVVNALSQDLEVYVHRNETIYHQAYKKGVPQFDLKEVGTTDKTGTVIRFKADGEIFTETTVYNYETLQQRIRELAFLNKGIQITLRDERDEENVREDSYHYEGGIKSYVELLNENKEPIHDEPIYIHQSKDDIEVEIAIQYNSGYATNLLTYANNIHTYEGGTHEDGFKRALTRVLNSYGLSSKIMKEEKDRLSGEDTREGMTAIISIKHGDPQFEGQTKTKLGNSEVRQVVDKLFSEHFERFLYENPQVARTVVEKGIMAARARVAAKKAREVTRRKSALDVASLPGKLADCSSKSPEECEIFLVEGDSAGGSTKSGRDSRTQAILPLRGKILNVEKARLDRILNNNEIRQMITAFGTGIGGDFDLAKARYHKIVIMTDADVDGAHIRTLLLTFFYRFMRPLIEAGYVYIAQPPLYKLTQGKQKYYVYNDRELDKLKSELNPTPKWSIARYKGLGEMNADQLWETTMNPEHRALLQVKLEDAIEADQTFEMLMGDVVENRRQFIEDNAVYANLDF
Chain of DNA gyrase (Staphylococcus aureus, UniProt P0A0K8+P20831) (P20831 whole entry): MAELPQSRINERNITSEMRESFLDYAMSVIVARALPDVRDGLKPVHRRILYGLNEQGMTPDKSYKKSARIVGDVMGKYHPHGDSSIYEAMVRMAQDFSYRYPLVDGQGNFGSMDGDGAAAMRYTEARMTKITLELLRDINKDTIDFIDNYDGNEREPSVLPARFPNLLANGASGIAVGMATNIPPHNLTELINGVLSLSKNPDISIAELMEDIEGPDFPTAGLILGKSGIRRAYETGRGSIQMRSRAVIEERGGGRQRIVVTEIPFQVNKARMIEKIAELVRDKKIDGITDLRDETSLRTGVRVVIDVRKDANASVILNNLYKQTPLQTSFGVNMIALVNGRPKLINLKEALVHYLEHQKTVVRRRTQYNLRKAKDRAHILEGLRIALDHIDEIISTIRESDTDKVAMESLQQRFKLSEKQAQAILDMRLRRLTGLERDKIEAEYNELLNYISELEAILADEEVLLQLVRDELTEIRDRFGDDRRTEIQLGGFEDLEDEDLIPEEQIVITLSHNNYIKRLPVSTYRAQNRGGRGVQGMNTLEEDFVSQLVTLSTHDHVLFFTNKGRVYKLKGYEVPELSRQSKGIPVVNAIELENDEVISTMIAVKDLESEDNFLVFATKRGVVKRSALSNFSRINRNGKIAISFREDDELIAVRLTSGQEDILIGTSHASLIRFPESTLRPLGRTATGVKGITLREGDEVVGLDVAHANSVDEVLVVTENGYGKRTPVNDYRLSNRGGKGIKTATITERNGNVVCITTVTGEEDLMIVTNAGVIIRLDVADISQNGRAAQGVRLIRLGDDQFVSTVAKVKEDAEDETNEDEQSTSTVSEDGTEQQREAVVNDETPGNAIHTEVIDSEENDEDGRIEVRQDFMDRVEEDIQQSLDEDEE
Consider `Cc1[nH]c(C(=O)Nc2nc3ccc(NC(=O)CCNC(=O)OC(C)(C)C)cc3s2)c(Cl)c1Cl`, for which inhibition was half-maximal at 780 nM (IC50).

A further assay deals with DNA gyrase (Staphylococcus aureus) (UniProt P0A0K8+P20831). Description: Inhibition of Staphylococcus aureus DNA gyrase assessed as enzyme residual activity at 10 uM using relaxed pNO1 plasmid DNA as substrate incubated for 30 mins by fluorescence assay relative to control. It counts as protein-complex assay.
Chain of DNA gyrase (Staphylococcus aureus) (P0A0K8 2-644 limits assumed): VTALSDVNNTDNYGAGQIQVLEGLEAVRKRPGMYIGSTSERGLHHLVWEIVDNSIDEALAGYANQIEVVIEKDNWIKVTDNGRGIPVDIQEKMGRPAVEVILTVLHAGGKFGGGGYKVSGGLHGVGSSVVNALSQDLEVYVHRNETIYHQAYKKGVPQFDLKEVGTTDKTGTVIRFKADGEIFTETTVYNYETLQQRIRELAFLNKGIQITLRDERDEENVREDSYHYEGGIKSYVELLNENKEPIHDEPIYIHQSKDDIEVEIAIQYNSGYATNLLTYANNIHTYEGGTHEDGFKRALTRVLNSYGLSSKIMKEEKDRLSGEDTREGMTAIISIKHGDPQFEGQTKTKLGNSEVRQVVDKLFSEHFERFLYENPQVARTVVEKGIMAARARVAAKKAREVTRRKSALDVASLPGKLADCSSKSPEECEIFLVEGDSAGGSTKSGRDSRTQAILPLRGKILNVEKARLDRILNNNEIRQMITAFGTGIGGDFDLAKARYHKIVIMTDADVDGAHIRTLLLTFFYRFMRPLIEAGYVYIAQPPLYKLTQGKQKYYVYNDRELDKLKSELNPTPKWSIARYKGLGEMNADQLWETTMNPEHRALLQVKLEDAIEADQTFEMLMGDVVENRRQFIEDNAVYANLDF
Chain of DNA gyrase (Staphylococcus aureus) (P20831 whole entry partner): as the sequence (P20831 whole entry) above
For `O=C(O)CC(=O)Nc1ccc2nc(NC(=O)c3cc(Br)c(Br)[nH]3)[nH]c2c1`, the Activity was 100%.
Same read-out and setting: next, `COC(=O)CC(=O)Nc1ccc2nc(NC(=O)c3cc(Br)c(Br)[nH]3)[nH]c2c1`: 100%; `CCOC(=O)C(=O)Nc1ccc2nc(NC(=O)c3cc(Br)c(Br)[nH]3)[nH]c2c1`: 100%.
For `Cc1[nH]c(C(=O)Nc2nc3ccc(N)cc3s2)c(Cl)c1Cl`, the Activity was found to be 60%.

By MIC is commonly meant the lowest concentration that inhibits growth of the organism. A word on the IC50: it is the concentration that inhibits the measured activity by half. A low value points to higher potency.
